Assay results from ChEMBL document CHEMBL2010801, “Semisynthesis and antimicrobial activity of novel guttiferone-A derivatives” (Bioorg Med Chem, 2012).
In brackets after ≈: the same amount, converted by molar mass. Activity calls are given as the source filed them. No cut-off for these calls is given here.

How the values were obtained:
Trichophyton tonsurans = assay: Antifungal activity against Trichophyton tonsurans after 48 hrs by broth microdilution method; format: functional; conditions: for MIC: read-out: MIC100
Outline: (§1)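 Broth microdilution against filamentous fungi with serially diluted compounds. Amphotericin B (fungicidal) and fluconazole (fungistatic) were run as controls. Plates were incubated at 30 °C for 48 h.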

Candida albicans = assay: Antifungal activity against Candida albicans ATCC 09548 after 24 hrs by broth microdilution method; format: functional
Outline: (§2)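 Broth microdilution in microplates with a serial dilution series of compounds. Amphotericin B served as the fungicidal control and fluconazole as the fungistatic control. Yeast plates were incubated at 37 °C for 24 h.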

Pichia kudriavzevii = assay: Antifungal activity against Candida krusei ATCC 6258 after 24 hrs by broth microdilution method; format: functional; outline: as §2
Cryptococcus neoformans = assay: Antifungal activity against Cryptococcus neoformans ATCC 90012 after 24 hrs by broth microdilution method; format: functional; conditions: for MIC: read-out: MIC100; outline: as §2
Candida parapsilosis = assay: Antifungal activity against Candida parapsilosis ATCC 69548 after 24 hrs by broth microdilution method; format: functional; outline: as §2
Candida tropicalis = assay: Antifungal activity against Candida tropicalis ATCC 750 after 24 hrs by broth microdilution method; format: functional; outline: as §2
Nakaseomyces glabratus = assay: Antifungal activity against Candida glabrata ATCC 90030 after 24 hrs by broth microdilution method; format: functional; outline: as §2
Nannizzia gypsea = assay: Antifungal activity against Microsporum gypseum after 48 hrs by broth microdilution method; format: functional; outline: as §1
[1] = Cytotoxicity against human PBMC after 48 hrs by MTT assay; format: cell-based; conditions: PBMC (peripheral blood mononuclear cells)
Outline: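 Normal human PBMC from healthy volunteers were isolated by Ficoll-Hypaque density gradient and seeded at 2.4 × 10⁶ cells/mL. Compounds were added at 100 to 0.06 and cells held 48 h at 37 °C, 5% CO₂. MTT was then added for 4 h, formazan dissolved in DMSO and A560 read. Untreated cells were taken as 100% viability. CC50 was obtained by linear regression.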

[2] = tested on: Staphylococcus epidermidis; assay: Antimicrobial activity against Staphylococcus epidermidis ATCC 12228 after 24 hrs by broth microdilution method; format: functional
Outline: (§3)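 Microplate broth microdilution with a serial dilution series of compounds, using chloramphenicol as the antibacterial control. Bacterial plates were incubated at 35 °C for 24 h.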

Staphylococcus aureus [3] = assay: Antimicrobial activity against Staphylococcus aureus ATCC 6538 after 24 hrs by broth microdilution method; format: functional; conditions: for MIC50 / MIC: ATCC 6538, 24 h; for MIC: read-out: MIC100; outline: as §3
Proteus mirabilis = assay: Antimicrobial activity against Proteus mirabilis ATCC 25933 after 24 hrs by broth microdilution method; format: functional; outline: as §3
Bacillus cereus = assay: Antimicrobial activity against Bacillus cereus ATCC 11778 after 24 hrs by broth microdilution method; format: functional; conditions: for MIC: read-out: MIC100; outline: as §3
Escherichia coli = assay: Antimicrobial activity against Escherichia coli ATCC 25922 after 24 hrs by broth microdilution method; format: functional; outline: as §3
Salmonella typhimurium = assay: Antimicrobial activity against Salmonella typhimurium ATCC 14028 after 24 hrs by broth microdilution method; format: functional; outline: as §3
Pseudomonas aeruginosa = assay: Antimicrobial activity against Pseudomonas aeruginosa ATCC 9027 after 24 hrs by broth microdilution method; format: functional; outline: as §3
Staphylococcus aureus [4] = assay: Ratio of MIC100 for chloramphenicol to MIC100 of compound for Staphylococcus aureus ATCC 6538 after 24 hrs by broth microdilution method; format: functional
[5] = Salmonella enterica subsp. enterica serovar Typhimurium
[6] = Salmonella enterica, ATCC 14028, 24 h, read-out: MIC50
[7] = ATCC 90012, 24 h, read-out: MIC50
[8] = Salmonella enterica, ATCC 14028, 24 h

Compound	MIC50 (Trichophyton tonsurans)	MIC50 (Candida parapsilosis)	MIC50 (Candida tropicalis)	MIC50 (Nannizzia gypsea)	CC50 at 48 h [1] [µM]	MIC50 [2]	MIC100 [2]	MIC100 (Proteus mirabilis)	MIC50 (Candida albicans)	MIC100 (Candida albicans)	MIC (Bacillus cereus; ATCC 11778, 24 h) [µM]	MIC100 (Escherichia coli)	MIC50 (Escherichia coli; ATCC 25922, 24 h) [µM]	MIC100 (Salmonella typhimurium; [5])	MIC100 (Candida parapsilosis)	MIC100 (Candida tropicalis)	MIC100 (Pseudomonas aeruginosa)	MIC100 (Nakaseomyces glabratus)	MIC100 (Pichia kudriavzevii)	MIC50 (Staphylococcus aureus [3]; read-out: MIC50) [µM]	other results
C[C@@H]1[C@H](O)[C@@H](C)/C=C/C=C/C=C/C=C/C=C/C=C/C=C/[C@H](O[C@@H]2O[C@H](C)[C@@H](O)[C@H](N)[C@@H]2O)C[C@@H]2O[C@](O)(C[C@@H](O)C[C@@H](O)[C@H](O)CC[C@@H](O)C[C@@H](O)CC(=O)O[C@H]1C)C[C@H](O)[C@H]2C(=O)O [AMPHOTERICIN B]	inactive	inactive	inactive	inactive	–	–	–	–	–	–	–	–	–	–	–	–	–	–	–	–	MIC (Trichophyton tonsurans): 540 µM (≈ 499 µg/mL); MIC (Candida albicans; ATCC 09548, 24 h, read-out: MIC100): 0.54 µM (≈ 0.499 µg/mL); MIC50 (Pichia kudriavzevii): inactive; MIC (Pichia kudriavzevii; ATCC 6258, 24 h, read-out: MIC100): 1.08 µM (≈ 0.998 µg/mL); MIC50 (Cryptococcus neoformans): inactive; MIC (Cryptococcus neoformans; ATCC 90012, 24 h): 1.08 µM (≈ 0.998 µg/mL); MIC (Candida parapsilosis; Lodderomyces parapsilosis, ATCC 69548, 24 h, read-out: MIC100): 0.54 µM (≈ 0.499 µg/mL); MIC (Candida tropicalis; ATCC 750, 24 h, read-out: MIC100): 1.08 µM (≈ 0.998 µg/mL); MIC50 (Nakaseomyces glabratus): inactive; MIC (Nakaseomyces glabratus; ATCC 90030, 24 h, read-out: MIC100): 0.54 µM (≈ 0.499 µg/mL)
CC(C)=CCC[C@]1(C)[C@@H](CC=C(C)C)C[C@@]2(CC=C(C)C)C(=O)C(C(=O)c3ccc(OC(=O)OC(C)(C)C)c(O)c3)=C(O)[C@]1(CC=C(C)C)C2=O	55 µM (≈ 38.7 µg/mL)	–	inactive	–	> 142	inactive	inactive	inactive	inactive	inactive	28.4 (≈ 20 µg/mL)	inactive	555 (≈ 390 µg/mL)	inactive	inactive	inactive	inactive	inactive	–	–	MIC50 (Staphylococcus aureus [3]): 18 µM (≈ 12.7 µg/mL); MIC (Trichophyton tonsurans): 1820 µM (≈ 1280 µg/mL); MIC50 (Proteus mirabilis): inactive; MIC50 (Bacillus cereus; ATCC 11778, 24 h): 1800 µM (≈ 1270 µg/mL); MIC50 (Pichia kudriavzevii; ATCC 6258, 24 h): 56.9 µM (≈ 40 µg/mL); MIC50 (Salmonella typhimurium; [6]): 57 µM (≈ 40.1 µg/mL); MIC50 (Cryptococcus neoformans; [7]): 555 µM (≈ 390 µg/mL); MIC (Cryptococcus neoformans; ATCC 90012, 24 h): 1.82 µM (≈ 1.28 µg/mL); MIC50 (Pseudomonas aeruginosa; ATCC 9027, 24 h): 58.2 µM (≈ 40.9 µg/mL); MIC50 (Nakaseomyces glabratus; ATCC 90030, 24 h): 56.9 µM (≈ 40 µg/mL); MIC (Nannizzia gypsea; read-out: MIC100): 28.4 µM (≈ 20 µg/mL)
OC(Cn1cncn1)(Cn1cncn1)c1ccc(F)cc1F [FLUCONAZOLE]	–	–	–	–	–	–	–	–	–	inactive	–	–	–	–	inactive	–	–	inactive	inactive	–	MIC50 (Cryptococcus neoformans; [7]): 6530 µM (≈ 2000 µg/mL); MIC50 (Candida tropicalis; ATCC 750, 24 h): 3260 µM (≈ 998 µg/mL)
O=C(N[C@H](CO)[C@H](O)c1ccc([N+](=O)[O-])cc1)C(Cl)Cl [CHLORAMPHENICOL]	–	–	–	–	–	–	–	–	–	–	77.4 (≈ 25 µg/mL)	–	1510 (≈ 487 µg/mL)	–	–	–	–	–	–	6030 (≈ 1950 µg/mL)	MIC (Staphylococcus aureus [3]): 12 µM (≈ 3.89 µg/mL); MIC50 (Proteus mirabilis; ATCC 25933, 24 h): 24.1 µM (≈ 7.79 µg/mL); MIC (Proteus mirabilis; ATCC 25933, 24 h, read-out: MIC100): 48.3 µM (≈ 15.6 µg/mL); MIC50 (Bacillus cereus; ATCC 11778, 24 h): 4820 µM (≈ 1560 µg/mL); MIC (Escherichia coli; ATCC 25922, 24 h, read-out: MIC100): 12.1 µM (≈ 3.9 µg/mL); MIC50 (Salmonella typhimurium; [8]): 15.1 µM (≈ 4.88 µg/mL); MIC (Salmonella typhimurium; Salmonella enterica, ATCC 14028, 24 h, read-out: MIC100): 6.03 µM (≈ 1.95 µg/mL); MIC50 (Pseudomonas aeruginosa; ATCC 9027, 24 h): 48.3 µM (≈ 15.6 µg/mL)
CC(C)=CCC[C@]1(C)[C@@H](CC=C(C)C)C[C@@]2(CC=C(C)C)C(=O)C(C(=O)c3ccc(OS(C)(=O)=O)c(OS(C)(=O)=O)c3)=C(O)[C@]1(CC=C(C)C)C2=O	3290 µM (≈ 2500 µg/mL)	inactive	inactive	inactive	> 132	inactive	inactive	inactive	inactive	inactive	1.65 (≈ 1.25 µg/mL)	inactive	205 (≈ 156 µg/mL)	inactive	inactive	inactive	inactive	inactive	inactive	51 (≈ 38.7 µg/mL)	MIC (Staphylococcus aureus [3]): 3.29 µM (≈ 2.5 µg/mL); Ratio (Staphylococcus aureus [4]): 3.66; MIC100 (Trichophyton tonsurans): inactive; MIC50 (Proteus mirabilis): inactive; MIC50 (Bacillus cereus; ATCC 11778, 24 h): 1650 µM (≈ 1250 µg/mL); MIC50 (Pichia kudriavzevii; ATCC 6258, 24 h): 52.7 µM (≈ 40 µg/mL); MIC50 (Salmonella typhimurium; [5]): inactive; MIC100 (Cryptococcus neoformans): inactive; MIC50 (Cryptococcus neoformans; ATCC 90012, 24 h): 52.7 µM (≈ 40 µg/mL); MIC50 (Pseudomonas aeruginosa): inactive; MIC100 (Nannizzia gypsea): inactive
CC(=O)Oc1ccc(C(=O)C2=C(O)[C@]3(CC=C(C)C)C[C@H](CC=C(C)C)[C@@](C)(CCC=C(C)C)[C@](CC=C(C)C)(C2=O)C3=O)cc1OC(C)=O	–	inactive	inactive	inactive	114	inactive	inactive	inactive	inactive	inactive	0.227 (≈ 0.156 µg/mL)	inactive	1820 (≈ 1250 µg/mL)	inactive	inactive	inactive	inactive	inactive	inactive	56 (≈ 38.5 µg/mL)	MIC (Staphylococcus aureus [3]): 3.64 µM (≈ 2.5 µg/mL); Ratio (Staphylococcus aureus [4]): 3.31; MIC (Trichophyton tonsurans): 3640 µM (≈ 2500 µg/mL); MIC50 (Proteus mirabilis): inactive; MIC50 (Bacillus cereus): inactive; MIC50 (Pichia kudriavzevii; ATCC 6258, 24 h, read-out: MIC50): 3640 µM (≈ 2500 µg/mL); MIC50 (Salmonella typhimurium; [5]): inactive; MIC50 (Cryptococcus neoformans; [7]): 56 µM (≈ 38.5 µg/mL); MIC (Cryptococcus neoformans; ATCC 90012, 24 h): 3.64 µM (≈ 2.5 µg/mL); MIC50 (Pseudomonas aeruginosa): inactive
CC(C)=CCC[C@]1(C)[C@@H](CC=C(C)C)C[C@@]2(CC=C(C)C)C(=O)C(C(=O)c3ccc(OC(=O)c4ccc(Cl)cc4)c(OC(=O)c4ccc(Cl)cc4)c3)=C(O)[C@]1(CC=C(C)C)C2=O	inactive	inactive	inactive	inactive	> 114	inactive	inactive	inactive	inactive	inactive	45.5 (≈ 40 µg/mL)	inactive	44 (≈ 38.7 µg/mL)	inactive	inactive	inactive	inactive	inactive	inactive	177 (≈ 156 µg/mL)	MIC100 (Staphylococcus aureus [3]): inactive; MIC100 (Trichophyton tonsurans): inactive; MIC50 (Bacillus cereus; ATCC 11778, 24 h): 354 µM (≈ 312 µg/mL); MIC50 (Pichia kudriavzevii): inactive; MIC50 (Salmonella typhimurium; [6]): 44 µM (≈ 38.7 µg/mL); MIC100 (Cryptococcus neoformans): inactive; MIC50 (Cryptococcus neoformans; ATCC 90012, 24 h): 45.5 µM (≈ 40 µg/mL); MIC50 (Pseudomonas aeruginosa): inactive; MIC50 (Nakaseomyces glabratus): inactive; MIC100 (Nannizzia gypsea): inactive
CC(C)=CCC[C@]1(C)[C@@H](CC=C(C)C)C[C@@]2(CC=C(C)C)C(=O)C(C(=O)c3ccc(OC(=O)c4ccccc4)c(OC(=O)c4ccccc4)c3)=C(O)[C@]1(CC=C(C)C)C2=O	inactive	inactive	inactive	inactive	> 123	inactive	inactive	inactive	inactive	inactive	–	inactive	48 (≈ 38.9 µg/mL)	inactive	inactive	inactive	inactive	inactive	inactive	1540 (≈ 1250 µg/mL)	MIC100 (Staphylococcus aureus [3]): inactive; MIC100 (Trichophyton tonsurans): inactive; MIC50 (Proteus mirabilis): inactive; MIC100 (Bacillus cereus): inactive; MIC50 (Pichia kudriavzevii): inactive; MIC50 (Salmonella typhimurium; [8]): 49.3 µM (≈ 40 µg/mL); MIC100 (Cryptococcus neoformans): inactive; MIC50 (Cryptococcus neoformans; ATCC 90012, 24 h): 49.3 µM (≈ 40 µg/mL); MIC50 (Nakaseomyces glabratus): inactive; MIC100 (Nannizzia gypsea): inactive
